# Only some compounds are listed: those with a hit (about 4.7% of all), similar ones and a draw of the others.
# 697 NFkB inh = inhibitors of the PMA/ionomycin-induced NF-kB reporter in 697 B cells; 697 B-cell NF-kB luciferase reporter, 16 h; hit rate 0.33% among 330,000; inhibition, % at 4 µM; in the data active means inhibition above about 35%
# VIM-2 inh = blocks Pseudomonas aeruginosa VIM-2 metallo-beta-lactamase; hit rate 0.89% among 290,000; purified VIM-2, nitrocefin hydrolysis, epi-absorbance fluorescence; AID 1527; inhibition, % at 5.6 µM;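 active means inhibition above the mean of all tested compounds plus 3 SD, cutoff set per screening run, cut at about 7.5% in these data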;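 further: red hydrolysis product quenches plate fluorescence so inhibitors raise well fluorescence; 0% = enzyme with DMSO and 100% = DMSO without enzyme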
# IMP-1 inh = blocks Pseudomonas aeruginosa IMP-1 metallo-beta-lactamase; hit rate 0.45% among 290,000; inhibition, % at 5.6 µM; purified IMP-1, nitrocefin hydrolysis, epi-absorbance fluorescence;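 active means inhibition above the mean plus 3 SD of all compounds in the same screening run, cut at about 4.5% in these data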;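 further: 0% = IMP-1 with DMSO and 100% = DMSO wells lacking enzyme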
#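 Assay system: purified IMP-1; Quantity: IMP-1 0.2 nM before substrate addition; Medium: HEPES buffer pH 7.1 with ZnSO4 and Brij 35; Incubation: 15 min enzyme–compound preincubation, then 25 min nitrocefin reaction, 25 °C; Signal: fluorescence quenching readout, ex 480/em 530 nm; Controls: DMSO with and without IMP-1; Repeats: singlicate testing.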
# Jurkat NFkB inh = inhibitors of the PMA/ionomycin-induced NF-kB reporter in Jurkat cells; AID 435003; PMA/ionomycin-induced NF-kB luciferase reporter, luminescence; inhibition, % at 4 µM; hit rate 0.53% among 330,000; in the data active means inhibition above about 50%
# Mdm2 MdmX PPI = human Mdm2/MdmX binding inhibition. SaOS-2 split-luciferase Mdm2/MdmX complementation, luminescence. inhibition, % at 8 µM. hit rate 3% among 330,000;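 active means inhibition of at least 50% at 8 µM in the primary screen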
# aSyn UTR inh = MLPCN primary screen, SNCA 5' untranslated region; alpha-synuclein 5'UTR reporter, inhibitor activity; inhibition, % (tested at 7.5 µM); hit rate 0.82% among 300,000; in the data active means inhibition above about 60%; inconclusive means no clear call, values can overlap the other calls;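 further: H4 neuroglioblastoma cells stably carrying SNCA 5'UTR luciferase fusion; 0% = DMSO wells and 100% = positive control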
# Mdm2 MdmX conf = human Mdm2/MdmX binding inhibition, confirmed; shares compounds with Mdm2 MdmX PPI; luminescent assay; inhibition, % at 8 µM; hit rate 55% among 10,000; in the data active means inhibition above about 40%
# FLuc counter = inhibits full-length luciferase, flagging false Mdm2/MdmX hits. shares compounds with Mdm2 MdmX PPI. SaOS-2 full-length luciferase counterscreen, luminescence. inhibition, % at 8 µM. hit rate 77% among 6,200;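 active means mean inhibition at 8 µM reaching about 37%, which flags the compound as non-specific, limit read from the data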;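 further: p53-null SaOS-2 cells with luciferase driven by a doxycycline-inducible promoter; compound on cells about two nights before reading with doxycycline added after day one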
# * hit, by the source's call; ? = inconclusive; / = no result shown.
SMILES,697 NFkB inh,VIM-2 inh,IMP-1 inh,Jurkat NFkB inh,Mdm2 MdmX PPI,aSyn UTR inh,Mdm2 MdmX conf,FLuc counter
CC1=C(C(=O)OCc2ccc3c(c2)OCO3)C(c2ccc(O)c([N+](=O)[O-])c2)NC(=O)N1 (configuration not stated),8.3,-3.6,-2.1,-2.7,51.3*,4.0,35.4,/
COc1ccc(-c2oc3ccccc3c(=O)c2OC(=O)c2ccc(C)cc2)cc1,-8.7,-0.5,-0.8,-38.7,79.5*,-59.6,52.7*,16.6
C=CCN1CCN(C(=O)c2ccc3c(c2)OCO3)CC1,-5.8,0.2,-3.0,8.4,5.6,12.0,/,/
FC(F)(F)c1cc(CCN2CCNC[C@@H]2CC2CCCCC2)cc(C(F)(F)F)c1,10.1,/,/,-1.0,99.6*,/,19.4,/
CCN1C(=O)N[C@@H](c2cccc(F)c2)C(C(=O)OC)=C1C,2.4,/,/,1.3,-7.6,-3.6,/,/
Cc1ccc(-n2ccn(CC(=O)NCCc3ccccc3)c(=O)c2=O)cc1C,-25.5,0.6,-0.6,-25.7,-9.0,-27.9,/,/
CCOc1ccc(C(=O)NNC(=O)CNC(=O)c2ccc(C)s2)cc1OC,15.0,/,/,-12.0,21.0,/,/,/
COc1ccccc1CNC(=O)COC(=O)/C=C/c1ccc2c(c1)OCO2,-25.3,/,/,-19.1,-23.2,/,/,/
Cc1cccc(NC(=O)c2cc3c([nH]c4ccccc43)c(C)n2)c1C,-23.6,-1.4,-1.3,-11.8,65.8*,-21.9,3.4,/
Cc1cccc([C@@H]2[C@@H]3C(=O)N(Cc4ccccc4)C(=O)[C@@H]3[C@]3(Cc4ccccc4)C(=O)N(c4ccc(C(F)(F)F)cc4)C(=O)N23)c1,8.8,/,/,7.9,98.8*,24.4,99.7*,49.4*
Cc1ccc2c(C)c(C(=O)Nc3ccc(S(=O)(=O)Nc4onc(C)c4C)cc3)oc2c1,16.0,-3.5,-1.5,8.8,0.2,-3.0,/,/
O=C(Oc1c(Br)cc([N+](=O)[O-])cc1Br)c1cccnc1,-16.8,0.5,-1.6,-21.6,22.6,24.4,/,/
CCOc1ccc(C(=O)Nc2cccc(C(=O)O)c2)cc1Cl,9.6,-1.8,-2.5,33.9,-86.3,-8.2,/,/
O=C(NCC1CCCO1)c1cc2c([nH]c3ccccc32)c(-c2cccc(Cl)c2)n1 (configuration not stated),28.9,-3.2,-2.8,8.2,87.0*,7.9,45.6*,60.3*
CC(=O)Nc1nc2ccccc2n1Cc1ccccc1C,-34.2,-4.7,-4.7,-7.1,79.3*,66.6*,58.6*,71.0*
CCN(CC)c1ccc(/C=N/NC(=O)c2ccccn2)cc1,-132.0,-4.5,-6.2,-63.7,-75.0,-125.3,/,/
CCOC(=O)c1ccc(N=C2S/C(=C\c3cc(C)n(-c4cccnc4)c3C)C(=O)N2C)cc1,-5.4,5.5,0.4,17.6,66.3*,10.0,3.8,/
COc1cc(C(=S)N2CCN(c3cccc(Cl)c3)CC2)ccc1O,-10.2,-1.0,0.8,40.6,54.7*,5.2,54.8*,50.7*
CCN(C(=O)COc1ccc(F)cc1Br)c1c(N)n(Cc2ccccc2)c(=O)[nH]c1=O,19.8,/,/,-12.5,-5.0,/,/,/
CCCCn1c(N)c(N(CCOC)C(=O)c2oc3ccc(OCC)cc3c2C)c(=O)[nH]c1=O,-10.2,/,/,-3.2,-5.5,-1.7,/,/
Nn1c(SCC(=O)Nc2nccs2)nnc1C1CC1,9.5,-4.2,-1.8,0.9,-5.0,-8.9,/,/
CCn1cc([N+](=O)[O-])c(C(=O)N2N=C(c3cccc4ccccc34)CC2c2ccccc2O)n1 (configuration not stated),-12.3,-2.6,-7.6,1.9,51.9*,15.9,41.2*,74.9*
Cc1c(N=C2N=C(NC(=O)Nc3ccc(Cl)cc3)c3ccccc32)c(=O)n(-c2ccccc2)n1C,14.7,-5.8,-0.2,-3.7,58.0*,11.6,25.2,/
COc1ccc(Cn2c(-c3ccc(C)cc3)c[n+]3ccccc23)cc1,22.9,-4.3,-2.9,37.0,62.5*,-19.5,37.4,65.3*
COc1ccccc1C1C(C(C)=O)=C(C)N=c2s/c(=C\c3cc(OC)c(OC)c(OC)c3)c(=O)n21 (configuration not stated),19.1,-3.5,-2.7,7.9,57.9*,14.0,41.4*,50.2*
COc1ccc(N2CCN(Cc3cc(=O)oc4cc(-c5ccccc5)c(O)cc34)CC2)cc1,-29.1,-5.1,-1.3,0.8,88.9*,73.1*,59.0*,22.3
